Results taken from ChEMBL document CHEMBL1817593, “C5'-Alkyl Substitution Effects on Digitoxigenin α-l-Glycoside Cancer Cytotoxicity” (ACS Med Chem Lett, 2011).

Legend:
Format in all cases: functional
[1] = system: NCI-H460; assay: Induction of apoptosis in human NCI-H460 cells in serum free medium at 50 nM after 12 hrs by Hoechst 33342/propidium iodide staining based fluorescence microscopy
Outline: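 NCI-H460 cells exposed to a single 50 nM concentration for 12 h. Cells stained with Hoechst 33342 and propidium iodide. Blue cells with condensed or fragmented nuclei were scored as apoptotic and red, ruptured cells as necrotic. Result given as % apoptotic cell death; N = 6, one-way ANOVA.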

[2] = system: NCI-H460; assay: Cytotoxicity against human NCI-H460 cells assessed as cell death in serum free medium at 10 nM after 12 hrs by Hoechst 33342/propidium iodide staining based fluorescence microscopy
Outline: (§1)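 NCI-H460 human lung cancer cells exposed 12 h to 10 nM–10 μM drug, including a 50 nM single-concentration test. Nuclei were stained with Hoechst 33342 and necrotic cells with propidium iodide. Apoptotic cells were scored by condensed or fragmented blue nuclei and necrotic cells by red PI staining. Total cell death (apoptosis plus necrosis) was recorded; N = 6.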

[3] = system: NCI-H460; assay: Cytotoxicity against human NCI-H460 cells assessed as cell death in serum free medium at 25 nM after 12 hrs by Hoechst 33342/propidium iodide staining based fluorescence microscopy; outline: as §1
[4] = system: NCI-H460; assay: Cytotoxicity against human NCI-H460 cells assessed as cell death in serum free medium at 50 nM after 12 hrs by Hoechst 33342/propidium iodide staining based fluorescence microscopy; outline: as §1
[5] = system: NCI-H460; assay: Cytotoxicity against human NCI-H460 cells assessed as cell death in serum free medium at 250 nM after 12 hrs by Hoechst 33342/propidium iodide staining based fluorescence microscopy; outline: as §1
[6] = system: NCI-H460; assay: Cytotoxicity against human NCI-H460 cells assessed as cell death in serum free medium at 10000 nM after 12 hrs by Hoechst 33342/propidium iodide staining based fluorescence microscopy; outline: as §1
[7] = system: NCI-H460; assay: Cytotoxicity against human NCI-H460 cells assessed as cell viability at 1 nM after 48 hrs by MTT assay; details: NCI-H460, 48 h, read-out: Activity
Outline: (§2)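 Viability of NCI-H460 cells was measured by MTT (mitochondrial enzymatic activity) after 48 h exposure, within a dose series spanning 1 nM–10 μM. N = 9, analysed by two-way ANOVA.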

[8] = system: NCI-H460; assay: Cytotoxicity against human NCI-H460 cells assessed as cell viability at 10 nM after 48 hrs by MTT assay; details: NCI-H460, 48 h, read-out: Activity; outline: as §2
[9] = system: NCI-H460; assay: Cytotoxicity against human NCI-H460 cells assessed as cell viability at 50 nM after 48 hrs by MTT assay; details: NCI-H460, 48 h, read-out: Activity; outline: as §2
[10] = system: NCI-H460; assay: Cytotoxicity against human NCI-H460 cells assessed as cell viability at 100 nM after 48 hrs by MTT assay; details: NCI-H460, 48 h, read-out: Activity; outline: as §2
[11] = system: NCI-H460; assay: Cytotoxicity against human NCI-H460 cells assessed as cell viability at 500 nM after 48 hrs by MTT assay; details: NCI-H460, 48 h, read-out: Activity; outline: as §2
[12] = system: NCI-H460; assay: Cytotoxicity against human NCI-H460 cells assessed as cell viability at 1000 nM after 48 hrs by MTT assay; details: NCI-H460, 48 h, read-out: Activity; outline: as §2
[13] = system: NCI-H460; assay: Cytotoxicity against human NCI-H460 cells assessed as cell viability after 48 hrs by MTT assay; details: NCI-H460, 48 h
Outline: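 NCI-H460 cells were exposed to drug for 48 h, and viability was read by MTT as mitochondrial enzymatic activity. GI50 was derived from dose-response curves (1 nM–10 μM). Values are from three independent experiments with duplicate determinations, given with standard error of the mean.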

[14] = system: K562; assay: Cytotoxicity against human K562 cells after 48 hrs by sulforhodamine B assay; details: K562, 48 h
[15] = system: SR; assay: Cytotoxicity against human SR cells after 48 hrs by sulforhodamine B assay
[16] = system: EKVX; assay: Cytotoxicity against human EKVX cells after 48 hrs by sulforhodamine B assay
[17] = system: NCI-H226; assay: Cytotoxicity against human NCI-H226 cells after 48 hrs by sulforhodamine B assay; details: NCI-H226, 48 h
[18] = system: NCI-H460; assay: Cytotoxicity against human NCI-H460 cells after 48 hrs by sulforhodamine B assay; details: NCI-H460, 48 h
[19] = system: HCC 2998; assay: Cytotoxicity against human HCC2998 cells after 48 hrs by sulforhodamine B assay; details: HCC 2998, 48 h
[20] = system: HCT-116; assay: Cytotoxicity against human HCT116 cells after 48 hrs by sulforhodamine B assay; details: HCT-116, 48 h
[21] = system: HCT-15; assay: Cytotoxicity against human HCT15 cells after 48 hrs by sulforhodamine B assay; details: HCT-15, 48 h
[22] = system: HT-29; assay: Cytotoxicity against human HT-29 cells after 48 hrs by sulforhodamine B assay; details: HT-29, 48 h
[23] = system: KM12; assay: Cytotoxicity against human KM12 cells after 48 hrs by sulforhodamine B assay; details: KM12, 48 h
[24] = system: SW-620; assay: Cytotoxicity against human SW620 cells after 48 hrs by sulforhodamine B assay; details: SW-620, 48 h
[25] = system: SF-268; assay: Cytotoxicity against human SF268 cells after 48 hrs by sulforhodamine B assay; details: SF-268, 48 h
[26] = system: SNB-75; assay: Cytotoxicity against human SNB75 cells after 48 hrs by sulforhodamine B assay; details: SNB-75, 48 h
[27] = system: U-251; assay: Cytotoxicity against human U251 cells after 48 hrs by sulforhodamine B assay; details: U-251, 48 h
[28] = system: Malme-3M; assay: Cytotoxicity against human MALME-3M cells after 48 hrs by sulforhodamine B assay
[29] = system: M14; assay: Cytotoxicity against human M14 cells after 48 hrs by sulforhodamine B assay; details: M14, 48 h
[30] = system: MDA-MB-435; assay: Cytotoxicity against human MDA-MB-435 melanoma cells after 48 hrs by sulforhodamine B assay; details: MDA-MB-435, 48 h
[31] = system: SK-MEL-2; assay: Cytotoxicity against human SK-MEL-2 cells after 48 hrs by sulforhodamine B assay; details: SK-MEL-2, 48 h
[32] = system: OVCAR-4; assay: Cytotoxicity against human OVCAR4 cells after 48 hrs by sulforhodamine B assay; details: OVCAR-4, 48 h
[33] = system: OVCAR-8; assay: Cytotoxicity against human OVCAR8 cells after 48 hrs by sulforhodamine B assay; details: OVCAR-8, 48 h
[34] = system: NCI/ADR-RES; assay: Cytotoxicity against human NCI/ADR-RES cells after 48 hrs by sulforhodamine B assay
[35] = system: 786-0; assay: Cytotoxicity against human 786-0 cells after 48 hrs by sulforhodamine B assay; details: 786-0, 48 h
[36] = system: A498; assay: Cytotoxicity against human A498 cells after 48 hrs by sulforhodamine B assay; details: A498, 48 h
[37] = system: TK-10; assay: Cytotoxicity against human TK10 cells after 48 hrs by sulforhodamine B assay; details: TK-10, 48 h
[38] = system: T47D; assay: Cytotoxicity against human T47D cells after 48 hrs by sulforhodamine B assay
[39] = system: MDA-MB-435; assay: Cytotoxicity against human MDA-MB-435 breast cancer cells after 48 hrs by sulforhodamine B assay; details: MDA-MB-435, 48 h
[40] = system: NCI-H460; assay: Growth inhibition of human NCI-H460 cells after 48 hrs by MTT assay
Outline: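 NCI-H460 viability measured by MTT (mitochondrial enzymatic activity) after 48 h exposure at 1 nM to 10 μM. GI50 derived from dose-response curves, with N = 9 and two-way ANOVA. Values are the mean of three independent experiments with duplicate determinations.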

Molecule `CC(C)C[C@@H]1O[C@@H](O[C@H]2CC[C@@]3(C)[C@H](CC[C@@H]4[C@@H]3CC[C@]3(C)[C@@H](C5=CC(=O)OC5)CC[C@]43O)C2)CC[C@H]1O` has an Activity [1] of 9.2821%, an Activity [2] of 10.03% and an Activity [3] of 12.41%. For the same molecule, the Activity [4] was 13.06%, the Activity [5] was 21.86% and the Activity [6] was 100%. For the same molecule, the viability at 0.001 µM [7] was 81.8%, the viability at 0.01 µM [8] was 49.2% and the viability at 0.05 µM [9] was 25.1%. The viability at 0.1 µM [10] was 18.5%, the viability at 0.5 µM [11] was 4.88% and the viability at 1 µM [12] was 3.64%. For the same molecule, the GI50 [13] was 8.27 nM, the GI50 [14] was 26.9 nM and the GI50 [15] was 23 nM. It also gave a GI50 [16] of 31.7 nM, a GI50 [17] of 95.9 nM and a GI50 [18] of 20.9 nM. It also gave a GI50 [19] of 204 nM, a GI50 [20] of 26.1 nM and a GI50 [21] of 40.3 nM. It also gave a GI50 [22] of 31.5 nM, a GI50 [23] of 55.9 nM and a GI50 [24] of 32 nM. It also gave a GI50 [25] of 26.3 nM, a GI50 [26] of 85.3 nM and a GI50 [27] of 39.7 nM. For the same molecule, the GI50 [28] was 25.7 nM, the GI50 [29] was 67.2 nM and the GI50 [30] was 35.1 nM. It also gave a GI50 [31] of 115 nM, a GI50 [32] of 85.5 nM and a GI50 [33] of 29.6 nM. For the same molecule, the GI50 [34] was 26.9 nM, the GI50 [35] was 23.3 nM and the GI50 [36] was 27 nM. The GI50 [37] was 28.6 nM, the GI50 [38] was 36.2 nM and the GI50 [39] was 149 nM. The GI50 [40] was “Dose-dependent effect” and the GI50 ([40]; NCI-H460, 48 h) was 8 nM.
`CC(C)[C@@H]1O[C@@H](O[C@H]2CC[C@@]3(C)[C@H](CC[C@@H]4[C@@H]3CC[C@]3(C)[C@@H](C5=CC(=O)OC5)CC[C@]43O)C2)CC[C@H]1O` showed an Activity [1] of 11.993%, an Activity [2] of 9.96% and an Activity [3] of 12.07%. For the same molecule, the Activity [4] was 14.48%, the Activity [5] was 22.73% and the Activity [6] was 100%. The viability at 0.001 µM [7] was 81.1%, the viability at 0.01 µM [8] was 50.7% and the viability at 0.05 µM [9] was 22.2%. The viability at 0.1 µM [10] was 12.4%, the viability at 0.5 µM [11] was 6.35% and the viability at 1 µM [12] was 5.21%. For the same molecule, the GI50 [13] was 7.66 nM, the GI50 [14] was 47 nM and the GI50 [15] was 37.2 nM. The GI50 [16] was 31.9 nM, the GI50 [17] was 119 nM and the GI50 [18] was 21.7 nM. The GI50 [19] was 243 nM, the GI50 [20] was 21.5 nM and the GI50 [21] was 62.2 nM. For the same molecule, the GI50 [22] was 41.9 nM, the GI50 [23] was 152 nM and the GI50 [24] was 42.8 nM. The GI50 [25] was 26.3 nM, the GI50 [26] was 92.6 nM and the GI50 [27] was 82.9 nM. The GI50 [28] was 63.6 nM, the GI50 [29] was 93.4 nM and the GI50 [30] was 82.8 nM. The GI50 [31] was 170 nM, the GI50 [32] was 123 nM and the GI50 [33] was 56.2 nM. It also gave a GI50 [34] of 31.5 nM, a GI50 [35] of 26.8 nM and a GI50 [36] of 90.1 nM. The GI50 [37] was 53.8 nM, the GI50 [38] was 95.9 nM and the GI50 [39] was 150 nM. The GI50 [40] was “Dose-dependent effect” and the GI50 ([40]; NCI-H460, 48 h) was 8 nM.
